The record followed here is ChEMBL document CHEMBL1155083, “Piperazine sulfonamides as potent, selective, and orally available 11beta-hydroxysteroid dehydrogenase type 1 inhibitors with efficacy in the rat cortisone-induced hyperinsulinemia model” (J Med Chem, 2008).

Data set [1] is filed under the species Rattus norvegicus. Kind of data set: Effect on glucose level in cortisone-induced Sprague-Dawley rat hyperinsulinemia model. It is filed as functional, organism-based. A digest of the protocol: (§1)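 Male SD rats given cortisone in drinking water (2 mg/mL); inhibitors dosed orally b.i.d. for 7 days. On day 7, body weight, food intake, liquid consumption, plasma glucose and serum insulin were measured; insulin reduction expressed as percent.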

In data set [2] the target is 11-beta-hydroxysteroid dehydrogenase 1 (Rattus norvegicus, UniProt P16232). Kind of data set: Inhibition of rat 11betaHSD1. The gist of the method: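 Potency against rat enzyme measured in a cell-based assay using CHO cells expressing rat 11β-HSD1; IC50 reported.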
Sequence of 11-beta-hydroxysteroid dehydrogenase 1 (Rattus norvegicus, UniProt P16232) (P16232 whole entry): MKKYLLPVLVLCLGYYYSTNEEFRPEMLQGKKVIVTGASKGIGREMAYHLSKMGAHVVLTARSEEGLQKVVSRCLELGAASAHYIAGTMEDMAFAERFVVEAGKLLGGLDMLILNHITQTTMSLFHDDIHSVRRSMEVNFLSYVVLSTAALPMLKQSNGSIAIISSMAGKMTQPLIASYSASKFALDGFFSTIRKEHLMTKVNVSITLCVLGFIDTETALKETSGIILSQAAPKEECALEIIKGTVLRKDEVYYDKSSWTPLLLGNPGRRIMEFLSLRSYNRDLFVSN
The target in data set [3] is 11-beta-hydroxysteroid dehydrogenase 1 (Homo sapiens, UniProt P28845). Nature of the data set: Inhibition of human 11betaHSD1 expressed in CHO cells by cell based assay.
Sequence of 11-beta-hydroxysteroid dehydrogenase 1 (Homo sapiens, UniProt P28845) (P28845 whole entry): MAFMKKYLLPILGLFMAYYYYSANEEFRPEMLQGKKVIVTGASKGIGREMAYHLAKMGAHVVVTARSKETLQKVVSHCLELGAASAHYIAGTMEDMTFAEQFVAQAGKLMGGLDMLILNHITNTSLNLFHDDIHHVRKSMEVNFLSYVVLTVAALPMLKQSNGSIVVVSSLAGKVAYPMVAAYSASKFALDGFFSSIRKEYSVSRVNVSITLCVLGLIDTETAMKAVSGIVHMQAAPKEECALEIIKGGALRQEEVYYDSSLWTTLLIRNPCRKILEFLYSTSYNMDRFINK
A short description of data set [4]: AUC in Sprague-Dawley rat at 30 mg/kg, po. Set-up: dose 30 mg/kg, route oral. It is filed as ADME, organism-based. The conditions noted are these: plasma. The gist of the method:
(§2)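 Oral PK in rats; single dose 30 mg/kg by gavage, formulated in 0.5% methyl cellulose/2% Tween; plasma exposure reported as Cmax (ng/mL) and AUC (ng·h/mL).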

Data set [5] concerns the target T1, 11-beta-hydroxysteroid dehydrogenase type 2 (Homo sapiens) (UniProt P80365).
T1 sequence (whole entry): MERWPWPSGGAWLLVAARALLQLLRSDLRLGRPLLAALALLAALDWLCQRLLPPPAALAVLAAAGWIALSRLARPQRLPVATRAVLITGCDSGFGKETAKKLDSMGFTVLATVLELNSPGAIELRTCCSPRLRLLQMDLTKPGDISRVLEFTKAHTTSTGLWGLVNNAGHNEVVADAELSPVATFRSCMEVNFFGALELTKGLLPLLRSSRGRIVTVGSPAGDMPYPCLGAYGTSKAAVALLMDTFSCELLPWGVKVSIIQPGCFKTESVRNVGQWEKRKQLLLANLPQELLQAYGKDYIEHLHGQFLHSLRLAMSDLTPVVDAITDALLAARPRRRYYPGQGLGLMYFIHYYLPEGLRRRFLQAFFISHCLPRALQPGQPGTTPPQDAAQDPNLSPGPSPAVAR
Nature of the data set: Inhibition of 11betaHSD2 at 100 uM by cell based assay.

Data set [6] has as its target T2, 11-beta-hydroxysteroid dehydrogenase 1 (Mus musculus, UniProt P50172). Nature of the data set: Inhibition of mouse 11betaHSD1 expressed in CHO cells by cell based assay.
A short description of data set [7]: Metabolic stability assessed as half life in mouse liver microsomes. On the technique in general: Liver microsomes are vesicles of endoplasmic reticulum, rich in cytochrome P450 enzymes.
In data set [8] the target is T2, 11-beta-hydroxysteroid dehydrogenase 1. Nature of the data set: Inhibition of C57BL/6 mouse 11betaHSD1 in presence of human serum.
Data set [9] in a line: Oral bioavailability in mouse at 30 mg/kg. The conditions noted are these: in vivo. Type of data set: ADME, organism-based.
Data set [10] relates to Rattus norvegicus. Kind of data set: Effect on cortisone-induced Sprague-Dawley rat hyperinsulinemia model assessed as reduction in insulin at 60 mg/kg, bid after 7 days. Set-up: scale not given: the % may be the effect or the level left. It is filed as functional. A digest of the protocol:
as §1

The subject of data set [11] is Mus musculus. Kind of data set: Ex vivo inhibition of 11betaHSD1 in C57BL/6 mouse assessed as conversion of [3H]cortisone to [3H]cortisole in liver at 30 mg/kg, po. It is filed as functional. The conditions noted are these: C57BL/6, Liver. A digest of the protocol:
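Mice dosed orally; sacrificed 5 h after dosing. Liver samples taken and 11β-HSD1 conversion of cortisone to cortisol measured; percent inhibition reported.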

A short description of data set [12]: Clearance in mouse at 2 mg/kg, iv. Details: dose 2 mg/kg, route intravenous. Type of data set: ADME, organism-based. The conditions noted are these: in vivo.
A short description of data set [13]: Cmax in Sprague-Dawley rat at 30 mg/kg, po. Type of data set: ADME, organism-based. Details: dose 30 mg/kg, route oral. The conditions noted are these: in vivo. The gist of the method:
as §2

The test system of data set [14] is Rattus norvegicus. Kind of data set: Ex vivo inhibition of 11betaHSD1 in Sprague-Dawley rat assessed as conversion of [3H]cortisone to [3H]cortisole in liver at 30 mg/kg, po after 2 hrs. It is filed as functional.
Data set [15] deals with Rattus norvegicus. Kind of data set: Effect on cortisone-induced Sprague-Dawley rat hyperinsulinemia model assessed as reduction in insulin at 30 mg/kg, bid after 7 days. Set-up: scale not given: the % may be the effect or the level left. It is filed as functional. The gist of the method:
as §1

Data set [16] has as its system Mus musculus. Kind of data set: Ex vivo inhibition of 11betaHSD1 in C57BL/6 mouse assessed as conversion of [3H]cortisone to [3H]cortisole in liver at 10 mg/kg, po. The conditions noted are these: C57BL/6, Liver. Type of data set: functional.

Structures are written as SMILES. Calls of active or inactive are those of the source. The rule behind the calls is not given here. Some results are limits rather than exact numbers.

T2 sequence (P50172 whole entry): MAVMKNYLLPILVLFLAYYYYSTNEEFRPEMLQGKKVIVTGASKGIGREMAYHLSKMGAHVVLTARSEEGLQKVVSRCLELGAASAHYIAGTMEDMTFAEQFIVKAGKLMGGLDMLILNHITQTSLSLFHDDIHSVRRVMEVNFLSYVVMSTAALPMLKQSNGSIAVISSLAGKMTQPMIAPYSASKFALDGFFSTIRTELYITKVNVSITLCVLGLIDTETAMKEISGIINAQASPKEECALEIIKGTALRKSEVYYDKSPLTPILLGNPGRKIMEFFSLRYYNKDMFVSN

As to `C[C@@H]1CN(c2ccc(F)cc2C(F)(F)F)CCN1S(=O)(=O)c1cccc(N2CCC(O)C2)c1` (stereo partly specified), the outcome (in the data set filed under Rattus norvegicus [1]; in data set [5]) was inactive. The IC50 (usually the concentration needed to halve the response being measured) in data set [2] came out at 13 nM; in [3], 10 nM; in data set [6], 13 nM; in data set [8], 11 nM. In addition, in data set [4], the AUC (usually concentration integrated over time) was 1040 ng·h/mL. The half-life (as a rule, the time in which the quantity being followed falls by half) in data set [7] worked out at 11 min. The bioavailability (in general, the share of a dose that reaches the circulation, judged against a reference dose that is usually intravenous) in data set [9] came to 9%. Further, in the data set with Rattus norvegicus [10], the Activity stood at 19%. The inhibition in vivo (as a rule, how much of the control response was suppressed) at 30 mg/kg stood at 47% in the data set on Mus musculus [11] and 62% in the data set on Rattus norvegicus [14]. For the same molecule, the clearance (as a rule, the rate of elimination divided by the concentration) in [12] was found to be 54 mL/min/kg. The highest level in data set [13] (Cmax) was 185 ng/mL.

In the case of `C[C@@H]1CN(c2ccc(F)cc2C(F)(F)F)CCN1S(=O)(=O)c1cccc(OC(C)(C)C(=O)O)c1`, the result (in the data set filed under Rattus norvegicus [1]; in data set [5]) was inactive. For the same molecule, the concentration for half-maximal inhibition (IC50) is 110 nM in data set [2], 300 nM in [3], 37 nM in data set [6] and 130 nM in data set [8]. Besides, the Activity in the data set on Rattus norvegicus [15] was determined as 30%. This molecule also returned an exposure (AUC) in data set [4] of 51100 ng·h/mL. Besides, the half-life in data set [7] is > 30 min. In [9], this molecule registered a bioavailability of 100%. Also, the inhibition in vivo at 30 mg/kg stood at 38% with Mus musculus [11] and 35% with Rattus norvegicus [14]. This molecule returned a clearance in [12] of 25 mL/min/kg. Moreover, the peak level in [13] (Cmax) was 9180 ng/mL.

For `C[C@@H]1CN(c2ccc(F)cc2C(F)(F)F)CCN1S(=O)(=O)c1cccc(N2CCN(C)CC2)c1`, the outcome (in the data set listed under Rattus norvegicus [1]; in data set [5]) was inactive. The 50% inhibitory concentration (IC50) in data set [2] was 42 nM; in data set [3], 21 nM; in [6], 12 nM; in data set [8], 28 nM. The molecule further showed an exposure (AUC) in data set [4] of 2280 ng·h/mL. Moreover, the half-life in data set [7] was 15 min. The bioavailability in [9] is 79%. Moreover, the Activity with Rattus norvegicus [10] turned out to be 11%. For the same molecule, the inhibition in vivo at 30 mg/kg stood at 45% with Mus musculus [11] and 32% with Rattus norvegicus [14]. The molecule also showed a clearance in data set [12] of 36 mL/min/kg. For the same molecule, the Cmax – broadly, the peak of the concentration-time curve – in [13] stood at 246 ng/mL.

In the case of `C[C@@H]1CN(c2ccc(F)cc2C(F)(F)F)CCN1S(=O)(=O)c1cccc(-n2cncn2)c1`, the outcome (in the data set filed under Rattus norvegicus [1]; in data set [5]) was inactive. The IC50 was 81 nM in [2], 26 nM in [3], 10 nM in data set [6] and 42 nM in [8]. Besides, the AUC in data set [4] is 1040 ng·h/mL. Also, the half-life in data set [7] is 12 min. The inhibition in vivo at 10 mg/kg with Mus musculus [16] turned out to be 44%. The same molecule came in with a bioavailability in data set [9] of 34%. In addition, the Activity in the data set with Rattus norvegicus [10] is listed as 34%. In [12], this molecule displayed a clearance of 13 mL/min/kg. The molecule further had a Cmax in data set [13] of 149 ng/mL. For the same molecule, the inhibition in vivo at 30 mg/kg in the data set with Rattus norvegicus [14] is 59%.
